High-throughput results from PubChem.
EBI2 block: antagonists of human EBI2 receptor | P32249 | EBI2 beta-arrestin recruitment, luminescence, 7a,25-OHC stimulated | inhibition, % at 5 µM | 360,000 tested, 0.81% active; in the data active means inhibition above about 38%;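 further: enzyme fragment complementation signal reports receptor beta-arrestin coupling in cells; 0% = agonist plus DMSO wells and 100% = wells without agonist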
MC4R antag cAMP: blocks human MC4R cAMP signaling. P32245. MC4R-expressing cells, MTII-stimulated cAMP, LANCE TR-FRET. inhibition, % at 6.5 µM. 360,000 tested, 0.48% active. AID 540295;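 active means inhibition above its plate's cutoff, the mean of tested wells on that plate plus 3 SD, cut at about 29% in these data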;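 further: 0% = Melanotan II alone and 100% = Melanotan II plus saturating MCL0020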
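Material: human MC4R-expressing U2OS cells. Probe or stimulus: Melanotan II challenge. Dosing: 6.5 µM single dose. Times: 30-min compound, 1-h challenge, 1-h detection, room temperature. Technique: TR-FRET with Eu-cAMP and labeled anti-cAMP, 671 nm. Replication: singlicate.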
MC4R barr agon: agonists of human melanocortin 4 receptor (MC4R) beta-arrestin; P32245; U2OS MC4R beta-arrestin complementation, luminescence; percent of melanotan II response, DMSO zero; activation, % at 8.9 µM; 360,000 tested, 0.98% active; AID 540308;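 active means activation above a per-plate cutoff, the mean activation of sample wells on that plate plus 3 SD, cut at about 8% in these data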
m5-HT2A agonist: mouse HTR2A agonism via beta-arrestin recruitment. CHO-K1 mHTR2A beta-arrestin complementation, luminescence; percent of 30 µM serotonin response. activation, % at 7.6 µM. 360,000 tested, 0.66% active. P35363;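 active means activation above a run cutoff, the mean activation of all tested compounds plus 3 SD, cut at about 14% in these data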;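 further: 0% = plate median of compound wells and 100% = 30 µM serotonin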
Target sequence (P35363 whole entry, looked up): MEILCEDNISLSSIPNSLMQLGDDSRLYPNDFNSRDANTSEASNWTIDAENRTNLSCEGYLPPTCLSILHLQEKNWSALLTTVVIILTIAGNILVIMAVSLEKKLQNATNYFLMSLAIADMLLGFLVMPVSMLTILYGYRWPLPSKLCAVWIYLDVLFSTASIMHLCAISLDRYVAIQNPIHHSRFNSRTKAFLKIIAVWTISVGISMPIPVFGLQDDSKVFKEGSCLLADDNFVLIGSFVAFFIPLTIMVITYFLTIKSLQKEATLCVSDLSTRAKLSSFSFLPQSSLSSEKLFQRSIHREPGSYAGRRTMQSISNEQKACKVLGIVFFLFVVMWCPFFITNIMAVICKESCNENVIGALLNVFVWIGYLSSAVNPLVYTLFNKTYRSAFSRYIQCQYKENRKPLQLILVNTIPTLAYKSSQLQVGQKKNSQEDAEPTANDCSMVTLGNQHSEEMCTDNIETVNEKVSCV
EBI2 conf: EBI2 (human) antagonism, single concentration confirmation. inhibition, % at 5 µM. 2,400 tested, 29% active. shares compounds with EBI2 block. AID 651997. EBI2 beta-arrestin luminescence, 7a,25-OHC antagonism;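 active means inhibition of at least 50%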
EBI2 ag: EBI2 agonism counter-screen; shares compounds with EBI2 block; EBI2-expressing cells, agonist mode, luminescence, 60 min; 0% vehicle, 100% 7α,25-dihydroxycholesterol control; activation, % at 5 µM; 2,400 tested, under 10 active; AID 652000;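 active means activation of at least 50%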
bGal counter: beta-galactosidase inhibition counter-screen; purified beta-galactosidase, luminescent Galacton Star, 15 min; shares compounds with EBI2 block; AID 652176; inhibition, % at 5 µM; 2,400 tested, 1% active;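 active means replicate-average signal at least 3 plate SD below neutral wells, shown as high inhibition, flagging enzyme-inhibiting false positives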;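 further: 0% = DMSO wells with enzyme and 100% = wells lacking enzyme; higher means stronger loss of beta-gal luminescence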
An asterisk follows results filed as active; nt = no result given. The list is not random: actives were taken first. Their share in the collection is about 2.8%.

SMILES	EBI2 block	MC4R antag cAMP	MC4R barr agon	m5-HT2A agonist	EBI2 conf	EBI2 ag	bGal counter
Cc1ccc(CNC(=O)C2CCN(S(=O)(=O)c3cccc4nonc34)CC2)cc1	49*	-1	8	-3	24	0	7
CCC[C@@H]1Cc2ccccc2N1C(C)=O	8	2	-1	8	nt	nt	nt
CC1=CC(C)(C)Nc2ccc(OS(=O)(=O)c3ccc(C)cc3)cc21	42*	3	3	1	13	0	2
CCOC(=O)N1CCN(C(=O)c2cc3ccccc3o2)CC1	64*	10	0	6	21	0	4
O=C(CN1CCN(S(=O)(=O)c2ccc(Cl)cc2)CC1)Nc1ccc2c(c1)OCO2	11	-8	2	7	nt	nt	nt
CCCc1nc2c3ccccc3ccn2c1Cc1ccccc1	11	nt	nt	-6	nt	nt	nt
Cc1cc(C(=O)N2CCC(Cc3ccccc3)CC2)ccc1[N+](=O)[O-]	64*	-4	-1	2	43	1	5
C=C(C)C(O)Cc1c(OC)ccc(C(=O)/C=C/c2ccc(O)cc2)c1O (configuration not stated)	17	3	3	-3	nt	nt	nt
CC1(C)OC(=O)C2=C(C[C@@H](C3CC3)O[C@@H]2C2CC2)O1	-8	nt	nt	1	nt	nt	nt
O=C(Nc1ccnc(-c2cccnc2)n1)c1ccc(Cl)c(Cl)c1	46*	5	-3	-3	7	1	3
Cc1ccc(C(=O)N2CCC(C(=O)c3c(C)cc(C)cc3C)CC2)cc1	43*	4	3	-3	14	0	-11
Cc1ccccc1OCC(=O)N/N=C/c1cc2ccccc2nc1Cl	30	1	3	6	nt	nt	nt
Cc1nc(Cn2c3ccc(NC(=S)NC4CCCCC4)cc3c(=O)n2C)cs1	-5	-1	0	6	nt	nt	nt
Cc1cccc(CN2C(=O)/C(=C\c3ccc(C(=O)NCCCN4CCN(C)CC4)cc3)Oc3ccccc32)c1	12	5	4	-6	nt	nt	nt
CC(=O)Nc1nc(COc2ccccc2)cs1	-7	18	-1	2	nt	nt	nt
Cc1ccc(/C=C/C(=O)NCCCc2ccccc2)cc1	49*	11	2	-1	39	-1	-2
CC1CCN(C(=O)c2ccc3ccccc3c2)CC1	46*	-5	0	-2	48	0	-1
CSc1ccccc1NC(=O)c1cc(-c2cccnc2)nc2ccc(Br)cc12	41*	13	3	-1	16	-1	-7
COc1ccc(OCC(=O)Nc2ccc(N3CCOCC3)cc2)cc1	84*	1	-1	0	79*	-1	-6
O=S(=O)(NC1C2CC3CC(C2)CC1C3)c1ccccc1 (configuration not stated)	-5	10	0	1	nt	nt	nt
O=C(COc1ccc(-c2ccccc2)cc1)N1CCN(C(=O)c2cccnc2)CC1	2	4	0	3	nt	nt	nt
COc1cccc(/C=C/C(=O)NNC(=O)CCN2CCN(Cc3ccccc3)CC2)c1	15	11	-3	-1	nt	nt	nt
Cc1ccc(Sc2ccc(/C=N/O)cc2[N+](=O)[O-])cc1	10	-1	2	-4	nt	nt	nt
CCN(CC)C(=O)C1=C(C)N(CCC2=CCCCC2)C(=O)C(CC(=O)NCc2ccco2)C1 (configuration not stated)	1	7	-1	6	nt	nt	nt
Cn1cc(S(=O)(=O)N2CCc3ccccc32)cc1C(=O)Nc1ccc(Cl)cc1	46*	4	4	5	14	-1	-11
SMILES	EBI2 block	MC4R antag cAMP	MC4R barr agon	m5-HT2A agonist	EBI2 conf	EBI2 ag	bGal counter
COc1ccc(C(=O)N/C(=C\c2ccco2)C(=O)NCCN2CCOCC2)cc1	-12	8	1	-3	nt	nt	nt
COC1=CC(=O)C=C(OC)C1(O)CC(C)=O	-19	3	0	4	nt	nt	nt
O=C(NC1CC(=O)N(c2ccc(Cl)cc2)C1)N1CCN(C(=O)c2ccco2)CC1 (configuration not stated)	66*	-1	-1	2	48	-1	5
CCN1CCN(C(=O)/C=C/c2ccc([N+](=O)[O-])cc2)CC1	74*	4	-1	0	38	2	4
O=C(O)c1cc(-c2cccs2)nc2ccc(F)cc12	6	10	-2	-1	nt	nt	nt
C=CCOc1ccc(C(=O)/C=C2/C(=O)Nc3ccccc32)cc1	59*	-7	0	7	52*	-1	-9
COc1ccccc1N1CCN(C(=O)c2cc3c(C)nc4ccccc4c3o2)CC1	74*	4	3	-7	53*	2	3
COc1ccc(NCCNc2ccc(OC)cc2)cc1	40*	2	0	5	16	-1	-10
O=C(/C=C/c1ccc(Cl)cc1Cl)N1CCN(c2ccccc2[N+](=O)[O-])CC1	82*	1	-2	-4	62*	1	3
O=C(NCc1ccccc1Cl)c1ccncc1	2	2	1	2	nt	nt	nt
COc1ccccc1C(=O)CN1C(=O)NC2(CCc3ccccc32)C1=O (configuration not stated)	9	10	0	10	nt	nt	nt
COC(=O)c1ccc(-n2cc(-c3ccc(OC)cc3)[nH]c2=S)cc1	74*	-3	1	-2	60*	0	5
Cc1ccc(-c2nnn(CC(=O)N(CC(=O)NC3CCCCC3)c3ccc(F)c(Cl)c3)n2)o1	6	0	5	7	nt	nt	nt
CCCCNC(=O)C1(C)CCN1C(=O)c1cccc(OC(F)(F)F)c1 (configuration not stated)	-2	-2	0	3	nt	nt	nt
O=C(N/N=C/c1ccccn1)c1cc(-c2ccc(Br)cc2)nc2ccccc12	76*	-14	-3	-4	78*	-1	-11
O=C(CSc1ccc(Cl)cc1)Nc1ccccc1Oc1ccccc1	55*	-3	1	8	24	0	-11
